Reference: ChEMBL document CHEMBL1144013, “Indol-3-yl-tetramethylcyclopropyl ketones: effects of indole ring substitution on CB2 cannabinoid receptor activity” (J Med Chem, 2008)

What was measured:
Cannabinoid receptor 1 = Cannabinoid receptor 1 (Homo sapiens, UniProt P21554); test: Displacement of [3H]CP-55940 from human recombinant CB1 receptor expressed in HEK cells; type: cell-based, HEK293
Cannabinoid receptor 2 [1] = target: T1, Cannabinoid receptor 2 (Homo sapiens, UniProt P34972); test: Agonist activity at human recombinant CB2 receptor expressed in HEK cells assessed as calcium mobilization by FLIPR; type: functional, cell-based, HEK293
Procedure, shortened: (§1)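 HEK cells stably coexpressing human CB2 and chimeric Gαq/o5 protein, seeded 75,000/well one day before; no-wash calcium dye.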

Cannabinoid receptor 2 [2] = target: T1, Cannabinoid receptor 2; test: Displacement of [3H]CP-55940 from human recombinant CB2 receptor expressed in HEK cells; type: cell-based, HEK293
Homo sapiens = organism: Homo sapiens; test: Selectivity for human recombinant CB2 receptor over human recombinant CB1 receptor
Procedure, shortened: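 Ki ratio from [3H]CP-55940 (0.5 nM) competition binding: human CB1 membranes from stably expressing […] cells versus human CB2 membranes from stably expressing HEK cells. Tris-HCl pH 7.4 buffer with EDTA, MgCl2, BSA; 90 min at 30 °C; filtration counting; nonspecific with 10 µM unlabeled ligand; ≥3 experiments in duplicate.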

Cannabinoid receptor 2 [3] = target: T1, Cannabinoid receptor 2; test: Agonist activity at human recombinant CB2 receptor expressed in HEK cells assessed as calcium mobilization by FLIPR relative to CP-55940; type: functional, cell-based; details: HEK293; procedure, shortened: as §1

Chain of Cannabinoid receptor 1 (P21554 whole entry): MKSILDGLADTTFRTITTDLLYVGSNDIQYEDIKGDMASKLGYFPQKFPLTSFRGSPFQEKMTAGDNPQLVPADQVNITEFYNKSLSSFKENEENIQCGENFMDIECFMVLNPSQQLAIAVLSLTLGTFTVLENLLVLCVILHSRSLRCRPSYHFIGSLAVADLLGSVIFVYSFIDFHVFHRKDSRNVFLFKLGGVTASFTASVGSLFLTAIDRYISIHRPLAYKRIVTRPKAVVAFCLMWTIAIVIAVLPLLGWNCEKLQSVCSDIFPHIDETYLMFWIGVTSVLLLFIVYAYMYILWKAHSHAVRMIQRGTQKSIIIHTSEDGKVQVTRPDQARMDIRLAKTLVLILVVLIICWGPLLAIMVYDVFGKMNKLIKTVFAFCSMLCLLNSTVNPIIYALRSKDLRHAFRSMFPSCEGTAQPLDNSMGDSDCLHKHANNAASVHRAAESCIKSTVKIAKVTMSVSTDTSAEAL
T1 sequence (P34972 whole entry): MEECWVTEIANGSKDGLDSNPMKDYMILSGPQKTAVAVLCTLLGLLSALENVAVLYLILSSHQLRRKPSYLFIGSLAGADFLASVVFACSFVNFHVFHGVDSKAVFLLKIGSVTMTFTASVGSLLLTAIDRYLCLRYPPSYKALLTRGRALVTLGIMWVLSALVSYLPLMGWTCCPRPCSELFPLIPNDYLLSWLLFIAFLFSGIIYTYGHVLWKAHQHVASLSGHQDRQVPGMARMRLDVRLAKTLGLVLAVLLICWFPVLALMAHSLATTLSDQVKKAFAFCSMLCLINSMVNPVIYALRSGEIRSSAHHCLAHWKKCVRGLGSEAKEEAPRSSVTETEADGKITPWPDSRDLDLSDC

Structure (SMILES) | Ki (Cannabinoid receptor 1; read-out: Ki) | Ki (Cannabinoid receptor 1; read-out: Log Ki (converted)) | EC50 (Cannabinoid receptor 2 [1]) | Ki (Cannabinoid receptor 2 [2]; read-out: Ki) | Ratio Ki (Homo sapiens) | Activity (Cannabinoid receptor 2 [3]) | Ki (Cannabinoid receptor 2 [2]; read-out: Log Ki (converted)) | Ki (Cannabinoid receptor 2 [2]; hek293, read-out: Ki)
COc1ccc2c(c1)c(C(=O)C1C(C)(C)C1(C)C)cn2CCN1CCOCC1 | > 3500 nM | > 3470 nM | > 10000 nM | 237 nM | > 15 |  |  | 
CC1(C)C(C(=O)c2cn(CC3CCOCC3)c3c(F)c(F)c(F)c(F)c23)C1(C)C | 66 nM |  | 37 nM | 5 nM | 13 | 88% |  | 
CC1(C)C(C(=O)c2cn(CC3CCOCC3)c3cc(C#N)ccc23)C1(C)C |  |  | 45 nM | 5 nM |  | 67% |  | 
Cc1c(C(=O)C2C(C)(C)C2(C)C)c2ccccc2n1CCN1CCOCC1 | > 10000 nM |  | 227 nM | 27 nM | > 370 | 60% |  | 
CC1(C)C(C(=O)c2cn(CC3CCOCC3)c3cc(O)ccc23)C1(C)C | > 3000 nM | > 3020 nM | 15 nM | 8.5 nM | > 353 | 107% |  | 
COc1ccc2c(C(=O)C3C(C)(C)C3(C)C)cn(CC3CCOCC3)c2c1 | 40 nM |  | > 10000 nM | 0.51 nM | 78 |  |  | 
CC1(C)C(C(=O)c2cn(CC3CCOCC3)c3ccc(OCCCCO)cc23)C1(C)C | > 10000 nM |  | > 10000 nM | 260 nM | > 38 |  |  | 
CC1(C)C(C(=O)c2cn(CC3CCOCC3)c3ccc(Cl)cc23)C1(C)C | 512 nM |  | 92 nM | 3 nM | 171 | 69% |  | 
CC1(C)C(C(=O)c2cn(CCN3CCOCC3)c3ccc(O)cc23)C1(C)C | > 10000 nM |  | > 10000 nM | 92 nM | > 109 |  |  | 
CC1(C)C(C(=O)c2cn(CC3CCOCC3)c3ccc(F)cc23)C1(C)C | 1210 nM |  | 22 nM | 1.6 nM | 756 | 88% |  | 
COCc1ccc2c(c1)c(C(=O)C1C(C)(C)C1(C)C)cn2CC1CCOCC1 |  |  | 41 nM | 26 nM |  | 50% |  | 
CC1(C)C(C(=O)c2cn(CC3CCOCC3)c3cccc(OCc4ccccc4)c23)C1(C)C | > 10000 nM |  | 383 nM | 9.3 nM | > 1080 | 45% |  | 
COC(=O)c1ccc2c(c1)c(C(=O)C1C(C)(C)C1(C)C)cn2CC1CCOCC1 | > 10000 nM |  | > 10000 nM | 238 nM | > 42 |  |  | 
CC1(C)C(C(=O)c2cn(CC3CCOCC3)c3ccc(C#N)cc23)C1(C)C |  |  | 226 nM | 30 nM |  | 65% |  | 
COc1ccc2c(c1)c(C(=O)C1C(C)(C)C1(C)C)cn2CC1CCOCC1 | 282 nM |  | 61 nM | 4.6 nM | 61 | 35% |  | 
CC1(C)C(C(=O)c2cn(CCN3CCOCC3)c3cc(O)ccc23)C1(C)C | > 10000 nM |  | 186 nM | 109 nM | > 92 | 62% |  | 
CC1(C)C(C(=O)c2cn(CCN3CCOCC3)c3cccc(NS(C)(=O)=O)c23)C1(C)C |  |  | > 10000 nM | > 1000 nM |  |  |  | 
COc1cc2c(cc1OCc1ccccc1)c(C(=O)C1C(C)(C)C1(C)C)cn2CC1CCOCC1 |  |  | > 10000 nM | 1.8 nM |  |  |  | 
CC1(C)C(C(=O)c2cn(CC3CCOCC3)c3cc(CN)ccc23)C1(C)C | > 1000 nM |  | > 10000 nM | 62 nM | > 16 |  |  | 
COc1ccc2c(C(=O)C3C(C)(C)C3(C)C)cn(CCN3CCOCC3)c2c1 |  |  | > 10000 nM |  |  |  | 1.58 nM | 
CC1(C)C(C(=O)c2cn(CC3CCOCC3)c3c(O)cccc23)C1(C)C |  |  | > 10000 nM | 3.2 nM |  |  |  | 
Cc1ccc2c(C(=O)C3C(C)(C)C3(C)C)cn(CC3CCOCC3)c2c1 |  |  | > 10000 nM | 0.15 nM |  |  |  | 
CC1(C)C(C(=O)c2cn(CC3CCOCC3)c3cc(Br)ccc23)C1(C)C |  |  | > 10000 nM | 0.65 nM |  |  |  | 

Structure (SMILES) | Ki (Cannabinoid receptor 1; read-out: Ki) | Ki (Cannabinoid receptor 1; read-out: Log Ki (converted)) | EC50 (Cannabinoid receptor 2 [1]) | Ki (Cannabinoid receptor 2 [2]; read-out: Ki) | Ratio Ki (Homo sapiens) | Activity (Cannabinoid receptor 2 [3]) | Ki (Cannabinoid receptor 2 [2]; read-out: Log Ki (converted)) | Ki (Cannabinoid receptor 2 [2]; hek293, read-out: Ki)
COC(=O)c1ccc2c(C(=O)C3C(C)(C)C3(C)C)cn(CC3CCOCC3)c2c1 |  |  | > 10000 nM | 1.4 nM |  |  |  | 
CC1(C)C(C(=O)c2cn(CC3CCOCC3)c3ccc(O)cc23)C1(C)C |  |  | 7 nM | 1.9 nM |  | 78% |  | 
CC1(C)C(C(=O)c2cn(CC3CCOCC3)c3cc(S(C)(=O)=O)ccc23)C1(C)C | 1270 nM |  | > 10000 nM | 3 nM | 423 |  |  | 
CCCn1c(C)c(C(=O)c2cccc3ccccc23)c2ccccc21 |  |  |  |  |  | 75% |  | 
CC1(C)C(C(=O)c2cn(CC3CCOCC3)c3cc(OCc4ccccc4)ccc23)C1(C)C |  |  | 135 nM | 0.88 nM |  | 45% |  | 
COc1cc2c(cc1O)c(C(=O)C1C(C)(C)C1(C)C)cn2CC1CCOCC1 |  |  | > 10000 nM | 0.7 nM |  |  |  | 
CC1(C)C(C(=O)c2cn(CC3CCOCC3)c3ccccc23)C1(C)C |  |  | 7 nM | 0.21 nM |  | 133% |  | 
CC(=O)Nc1cccc2c1c(C(=O)C1C(C)(C)C1(C)C)cn2CCN1CCOCC1 | > 2200 nM | > 2190 nM | > 10000 nM | > 1000 nM |  |  |  | 
CN1CCCCC1Cn1cc(C(=O)c2cc([N+](=O)[O-])ccc2I)c2ccccc21 (stereo not given) | 1270 nM |  | > 10000 nM | 11.5 nM | 110 |  |  | 
CC1(C)C(C(=O)c2cn(CC3CCOCC3)c3ccc(-c4ccccc4)cc23)C1(C)C |  |  | > 10000 nM | 58 nM |  |  |  | 
CC1(C)C(C(=O)c2cn(CC3CCOCC3)c3cc(C(F)(F)F)ccc23)C1(C)C | 70 nM |  | > 10000 nM | 3.5 nM | 20 |  |  | 
CC1(C)C(C(=O)c2cn(CC3CCOCC3)c3ccc(OCCCCBr)cc23)C1(C)C | > 10000 nM |  | > 10000 nM | 72 nM | > 139 |  |  | 
CC1(C)C(C(=O)c2cn(CC3CCOCC3)c3ccc(OCc4ccccc4)cc23)C1(C)C | 238 nM |  | > 10000 nM | 1.3 nM | 183 |  |  | 
CC1(C)C(C(=O)c2cn(CC3CCOCC3)c3cc(Cl)ccc23)C1(C)C |  |  | 10 nM | 2.5 nM |  | 60% |  | 
CC1(C)C(C(=O)c2cn(CCN3CCOCC3)c3ccc(OCc4ccccc4)cc23)C1(C)C | > 10000 nM |  | > 10000 nM |  |  |  | > 1000 nM | > 1000 nM
CC1(C)C(C(=O)c2cn(CC3CCOCC3)c3c(OCc4ccccc4)cccc23)C1(C)C | 1100 nM |  | > 10000 nM | 3.1 nM | 353 |  |  | 
CC1(C)C(C(=O)c2cn(CC3CCOCC3)c3ccc(CN)cc23)C1(C)C | > 10000 nM |  | > 10000 nM | > 1000 nM |  |  |  | 
CC1(C)C(C(=O)c2cn(CCN3CCOCC3)c3cccc([N+](=O)[O-])c23)C1(C)C | > 10000 nM |  | > 10000 nM | 297 nM | > 34 |  |  | 
CC1(C)C(C(=O)c2cn(CC3CCOCC3)c3cc4c(cc23)OCO4)C1(C)C |  |  | 18 nM | 1 nM |  | 62% |  | 
CC1(C)C(C(=O)c2cn(CC3CCOCC3)c3cc(O)c(O)cc23)C1(C)C |  |  | 21 nM | 21 nM |  | 106% |  | 
CC1(C)C(C(=O)c2cn(CCN3CCOCC3)c3cc(OCc4ccccc4)ccc23)C1(C)C |  |  | > 10000 nM | 2.9 nM |  |  |  | 
COc1cccc2c(C(=O)C3C(C)(C)C3(C)C)cn(CC3CCOCC3)c12 |  |  | > 10000 nM | 0.12 nM |  |  |  | 
